We go through seven compounds from ChEMBL document CHEMBL3102846 (Eur J Med Chem, 2014).

Calls of active or inactive are those of the source. No cut-off for these calls is given here.

A short description of data set [1]: Inhibition of Wnt3A/beta-catenin signaling-mediated Tcf4 transcriptional activity in human HEK293T cells at dual luciferase reporter gene assay EC50 after 24 hrs by FOPglow reporter gene assay. Further details: scale not given: the % may be the effect or the level left. Background: A reporter such as luciferase makes a cellular process visible.
The nature of data set [2]: Inhibition of Wnt3A/beta-catenin signaling in HEK293 cells after 24 hrs by firefly/renilla dual luciferase reporter gene assay. The data set is classed as cell-based. The conditions noted are these: Homo sapiens, HEK293, 24 h. The procedure, abridged: (§1)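 HEK293T cells were co-transfected with TOPglow (or FOPglow) plus pCMV Renilla. At 20 h they were reseeded at 18×10^3/well and treated for 24 h with Wnt-3A conditioned medium (from L-Wnt-3A cells) plus analogs (0.01–20 µM; DMSO ≤0.1%). Firefly/Renilla dual-luciferase ratios were expressed as % of DMSO under Wnt-3A. EC50 was taken from sigmoidal concentration–response fits; three independent experiments.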

The subject of the next data set is HEK293T (human). The data set can be described thus: Cytotoxicity against human HEK293T cells at dual luciferase reporter gene assay EC50 after 24 hrs by MTS assay.
The nature of data set [3]: Inhibition of Wnt3A/beta-catenin signaling in HEK293 cells at 20 uM after 24 hrs by firefly/renilla dual luciferase reporter gene assay relative to vehicle-treated control. In kind it is cell-based. Further details: scale not given: the % may be the effect or the level left. The conditions noted are these: Homo sapiens. The procedure, abridged:
as §1

Data set [4] in a line: Inhibition of Wnt3A/beta-catenin signaling in HEK293 cells at 10 uM after 24 hrs by firefly/renilla dual luciferase reporter gene assay relative to vehicle-treated control. The data set is classed as cell-based. Set-up: scale not given: the % may be the effect or the level left. The conditions noted are these: Homo sapiens. The procedure, abridged:
as §1

Data set [5] in a line: Inhibition of Wnt3A/beta-catenin signaling in human U2OS cells assessed as effect on cytoplasmic beta-catenin level at 5 uM after 24 hrs by Western blot analysis. In kind it is cell-based. The procedure, abridged:
(§2)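 U2OS cells were pretreated with analogs for 24 h, and cytoplasmic and nuclear fractions were prepared for β-catenin immunoblotting. α-Tubulin (cytoplasmic) and lamin A/C (nuclear) were loading references. Bands were quantified by densitometry and expressed as % of DMSO-treated cells, with at least triplicate experiments.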
A general note: Immunoblotting shows a protein as a band on a membrane.

Data set [6] in a line: Inhibition of Wnt3A/beta-catenin signaling-mediated Tcf4 transcriptional activity in human U2OS cells at 1 uM after 24 hrs by FOPglow reporter gene assay. In kind it is cell-based. The procedure, abridged: (§3)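 U2OS cells (1.0×10^5/well, 90–95% confluent) were co-transfected with TOPglow or FOPglow (0.3 µg) plus pCMV Renilla. At 20 h they were treated for 24 h with Wnt-3A conditioned medium and analogs. Firefly luciferase was normalized to Renilla and expressed as % of DMSO-treated samples; mean ± S.E.M of three independent experiments.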

The nature of data set [7]: Inhibition of Wnt3A/beta-catenin signaling in HEK293 cells at 1 uM after 24 hrs by firefly/renilla dual luciferase reporter gene assay relative to vehicle-treated control. In kind it is cell-based. Further details: scale not given: the % may be the effect or the level left. To be noted: Homo sapiens. A digest of the protocol: as §1
Data set [8] is described as follows: Inhibition of Wnt3A/beta-catenin signaling in human U2OS cells assessed as reduction in nuclear beta-catenin accumulation at 5 uM after 24 hrs by Western blot analysis. In kind it is cell-based. A digest of the protocol: as §2
Data set [9] is described as follows: Inhibition of Wnt3A/beta-catenin signaling in HEK293 cells at 5 uM after 24 hrs by firefly/renilla dual luciferase reporter gene assay relative to vehicle-treated control. The data set is classed as cell-based. Set-up: scale not given: the % may be the effect or the level left. The conditions noted are these: Homo sapiens. The procedure, abridged:
as §1

Data set [10] relates to U2OS. The data set can be described thus: Antiinvasive activity in human U2OS cells at 5 uM after 24 hrs by matrigel assay. In kind it is functional. The procedure, abridged:
(§4)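 U2OS osteosarcoma cells were pretreated with analogs for 24 h, and viability was confirmed by trypan blue. Cells were then seeded at 1.5×10^5 in serum-free medium onto inserts precoated with 30 µg Matrigel (8 µm pore), with McCoy's 5A plus 15% FBS below as chemoattractant. After 48 h of invasion, cells were fixed in 70% ethanol, stained with 0.2% crystal violet, and counted in ten random fields at 200×. Values are % of DMSO control; n=3.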

For data set [11], the system named is U2OS. The experiment in a line: Antiinvasive activity in human U2OS cells at 1 uM after 24 hrs by matrigel assay. In kind it is functional. The procedure, abridged: as §4
Data set [12] can be described thus: Inhibition of Wnt3A/beta-catenin signaling in HEK293 cells after 24 hrs by firefly/renilla dual luciferase reporter gene assay relative to curcumin. The data set is classed as cell-based. The conditions noted are these: Homo sapiens. The procedure, abridged: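 EC50s came from the HEK293T TOPglow/Renilla dual-luciferase assay with Wnt-3A conditioned medium and 24 h compound exposure (0.01–20 µM), using sigmoidal fits; three independent experiments.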

Data set [13] relates to U2OS. The experiment in a line: Downregulation of MMP9 protein expression in human U2OS cells at 1 to 5 uM after 24 hrs by Western blot analysis. In kind it is functional, cell-based. A digest of the protocol: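 U2OS cells were exposed to analogs or DMSO vehicle for 24 h, then total protein was collected and MMP-9 immunoblotted. Blots were repeated at least in triplicate.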

Data set [14] can be described thus: Inhibition of Wnt3A/beta-catenin signaling-mediated Tcf4 transcriptional activity in human U2OS cells at 20 uM after 24 hrs by FOPglow reporter gene assay. The data set is classed as cell-based. A digest of the protocol: as §3
Data set [15] can be described thus: Inhibition of Wnt3A/beta-catenin signaling-mediated Tcf4 transcriptional activity in human U2OS cells at 10 uM after 24 hrs by FOPglow reporter gene assay. In kind it is cell-based. A digest of the protocol:
as §3

Data set [16] can be described thus: Inhibition of Wnt3A/beta-catenin signaling-mediated Tcf4 transcriptional activity in human U2OS cells at 5 uM after 24 hrs by FOPglow reporter gene assay. The data set is classed as cell-based. A digest of the protocol: as §3

As usually defined, the EC50 is the concentration needed to bring the measured effect to its halfway point. The term inhibition denotes the change of the read-out against control, counted positive when it falls. For `COc1ccc(/C=C2\CCC/C(=C\c3ccc(OC)c(O)c3)C2=O)cc1O`, the activity worked out at 93.8% in [1]; 21.4% in data set [3]; 24.7% in data set [4]; 37.3% in data set [7]; 27.7% in data set [9]. The compound further came in with an EC50 in data set [2] of 300 nM. Besides, the Activity stood at 91.6% with HEK293T (human), 81.6% in the data set with U2OS [10] and 34.8% in the data set with U2OS [11]. Also, the inhibition result in data set [5] is “inactive”. In data set [6], the inhibition was found to be 25.7%. The inhibition entry in data set [8] is “Active”. In [12], this compound showed a fold change (FC) of 59.7. Further, the activity result in the data set on U2OS [13] was “Active”.

Regarding `COc1ccc(/C=C2\CC/C(=C\c3ccc(OC)c(O)c3)C2=O)cc1O`, the activity is 110% in data set [1]; 39.2% in data set [3]; 39.5% in data set [4]; 52.6% in data set [7]; 45% in [9]. Moreover, in data set [2], a half-maximal effect (EC50) was put at 500 nM. Also, the Activity in the data set on HEK293T (human) was found to be 86.9%. Further, the inhibition result in data set [5] and in [8] was “inactive” in each case. The same compound showed an inhibition in data set [6] of 25.7%. In data set [12], this compound yielded a fold change (FC) of 40.4.

As to `O=C1/C(=C/c2ccc(O)cc2)CC/C1=C\c1ccc(O)cc1`, the activity in data set [1] worked out at 101%; in data set [3] it was 8%; in data set [4], 19.6%; in data set [7], 34.3%; in data set [9], 28.3%. The same compound had an EC50 in [2] of 400 nM. In addition, the Activity with HEK293T (human) is 81.4%; in the data set with U2OS [10], 72.8%; in the data set on U2OS [11] it was 34.8%. Also, the inhibition entry in data set [5] was “inactive”. Besides, the inhibition in data set [6] was 25.7%. In addition, the inhibition entry in data set [8] was “Active”. This compound displayed a fold change (FC) in data set [12] of 50.5. In addition, the activity result in the data set with U2OS [13] was “Active”.

For the compound `COc1cc(/C=C/C(=O)CC(=O)/C=C/c2ccc(O)c(OC)c2)ccc1O` [CURCUMIN], the activity in [1] came out at 89.3%; in data set [3] it was 62.8%; in data set [4] it was 82.5%; in data set [7], 99.4%; in data set [9], 98.2%. For the same compound, the EC50 in data set [2] was 20700 nM. In the data set on U2OS [10], this compound showed an Activity of 29%. In addition, the results for the inhibition in data set [14] and in data set [15] were 59.4% and 27.1%, respectively.

Consider `O=C1/C(=C/c2ccc(O)cc2)CCC/C1=C\c1ccc(O)cc1`, for which the activity in [1] was 85.1%; in data set [3], 16.7%; in data set [4], 26.3%; in [7], 51.9%; in data set [9], 26.9%. Further, the half-maximal effective concentration (EC50) in data set [2] came out at 800 nM. The inhibition entry in data set [5] and in data set [8] was “inactive” in each case. This compound also had an inhibition in data set [6] of 25.7%. This compound gave a fold change (FC) in data set [12] of 25.8.

As to `O=C(/C=C/c1ccc(O)cc1)/C=C/c1ccc(O)cc1`, the activity worked out at 100% in data set [1]; 37.8% in data set [3]; 52% in data set [4]; 62.3% in data set [7]; 51.3% in data set [9]. The same compound returned a concentration for a half-maximal effect (EC50) in data set [2] of 3200 nM. In [5], the inhibition entry was “inactive”. Further, the inhibition in [6] was determined as 25.7%. For the same compound, the inhibition result in data set [8] was “Active”. Further, the figures for the Activity in the data set with U2OS [10] and with U2OS [11] were 76.2% and 34.8%, respectively. This compound returned a fold change (FC) in [12] of 6.5. The activity entry in the data set with U2OS [13] is “Active”.

On to `COc1ccc(/C=C/C(=O)/C=C/c2ccc(OC)c(O)c2)cc1O`, for which the activity stood at 105% in data set [1], 34.4% in [4], 82.5% in data set [7] and 38.8% in [9]. Moreover, the half-maximal effective concentration (EC50) in data set [2] was 1800 nM. The same compound yielded an Activity in the data set with HEK293T (human) of 86.6%. The inhibition result in data set [5] and in data set [8] was “inactive” throughout. The inhibition in [16] was 49.4%. For the same compound, the fold change (FC) in data set [12] turned out to be 11.2.
